CHRM4 agonist – human M4 muscarinic receptor agonists, primary screen, CHO-K1 cells, Fluo-8 calcium fluorescence. Muscarinic acetylcholine receptor M4 (Homo sapiens), P08173. CHO-K1 hM4/Gqi5; vehicle 0%, full acetylcholine response 100%. activation, % at 3 µM. actives 0.14% (n = 360,000). AID 624127, 2012;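 active means activation above the run mean over all test wells plus 3 SD, cut at about 32% in these data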;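 further: peak over basal fluorescence ratio per well then scaled between controls; 0% = DMSO wells and 100% = acetylcholine at EC100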
M4 PAM – human M4 muscarinic receptor positive allosteric modulators, primary screen, CHO-K1 cells, Fluo-8 calcium fluorescence. actives 0.4% (n = 360,000). Muscarinic acetylcholine receptor M4 (Homo sapiens), P08173. CHO-K1 hM4/Gqi5, ACh EC20; 0% = ACh EC20, 100% = maximal ACh. activation, % at 3 µM;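 active means activation above its plate's cutoff, the mean activation of sample wells plus 3 SD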
M5 ag – human M5 muscarinic receptor agonists, primary screen, CHO-K1 cells, Fluo-8 calcium fluorescence; Muscarinic acetylcholine receptor M5 (Homo sapiens), P08912; CHO-K1 hM5 cells; 0% DMSO wells, 100% maximal acetylcholine response; activation, % at 3 µM; actives 0.19% (n = 360,000); AID 624037, 2012;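 active means activation above the run's mean over test compounds plus 3 SD, cut at about 23% in these data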;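 further: signal is peak over basal fluorescence ratio across the kinetic read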
Target sequence (P08912 whole entry, looked up): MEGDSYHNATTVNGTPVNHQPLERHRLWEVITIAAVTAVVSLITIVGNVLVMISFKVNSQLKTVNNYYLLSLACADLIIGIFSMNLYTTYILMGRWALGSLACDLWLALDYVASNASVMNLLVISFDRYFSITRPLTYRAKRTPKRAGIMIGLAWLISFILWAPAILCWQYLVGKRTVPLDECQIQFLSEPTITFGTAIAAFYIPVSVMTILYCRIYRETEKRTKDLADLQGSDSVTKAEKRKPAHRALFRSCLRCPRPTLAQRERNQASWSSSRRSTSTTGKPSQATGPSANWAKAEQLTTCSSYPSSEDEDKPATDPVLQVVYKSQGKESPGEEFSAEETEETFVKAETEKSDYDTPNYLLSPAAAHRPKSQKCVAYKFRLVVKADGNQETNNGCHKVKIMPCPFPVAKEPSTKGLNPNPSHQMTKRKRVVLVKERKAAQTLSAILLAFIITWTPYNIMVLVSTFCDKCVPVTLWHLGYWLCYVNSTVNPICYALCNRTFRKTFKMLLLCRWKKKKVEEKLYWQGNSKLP
M4 antag – human M4 muscarinic receptor antagonists, primary screen, CHO cells, Fluo-8 calcium fluorescence | actives 0.73% (n = 360,000) | Muscarinic acetylcholine receptor M4 (Homo sapiens), P08173 | inhibition, % at 3 µM | CHO-hM4 cells, ACh EC80;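 active means inhibition above its plate's cutoff, the mean inhibition of sample wells plus 3 SD, cut at about 27% in these data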;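 further: 0% = acetylcholine EC80 with DMSO and 100% = DMSO without agonist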
CHRM5 antagonist – human M5 muscarinic receptor antagonists, primary screen, CHO cells, Fluo-8 calcium fluorescence. CHO-hM5 cells, ACh EC80. inhibition, % at 3 µM. Muscarinic acetylcholine receptor M5 (Homo sapiens), P08912. actives 0.59% (n = 360,000);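 active means inhibition above a per-plate cutoff, the mean of that plate's test compounds plus 3 SD, cut at about 27% in these data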;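 further: 0% = acetylcholine EC80 with DMSO and 100% = DMSO without agonist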
CHRM5 PAM – human M5 muscarinic receptor positive allosteric modulators, primary screen, CHO-K1 cells, Fluo-8 calcium fluorescence; Muscarinic acetylcholine receptor M5 (Homo sapiens), P08912; actives 0.3% (n = 360,000); activation, % at 3 µM; AID 624038, 2012; CHO-K1 hM5, ACh EC20 PAM; 0% = ACh EC20, 100% = ACh EC100;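 active means activation above the run cutoff, the mean activation of all test compounds plus 3 SD, cut at about 18% in these data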
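System – CHO-K1 hM5 cells · Compound – 3 µM, single dose · Incubation – compound preincubation 140 s before EC20 acetylcholine addition · Technique – Fluo-8 calcium fluorescence · Measure – Max/basal fluorescence ratio as % of EC20–EC100 ACh window · Benchmarks – low control EC20 acetylcholine (0%), high control EC100 acetylcholine (100%) · Replication – singlicate, one well per test compound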
Numbers without * were called inactive; ! = not confirmed by another sample. Most compounds without a hit are left out; they make up all but 1.8% or so of the library.

SMILES	CHRM4 agonist	M4 PAM	M5 ag	M4 antag	CHRM5 antagonist	CHRM5 PAM
CCOC(=O)C1CCCN(c2ccc([N+](=O)[O-])c3nonc23)C1 (centres undefined)	314*	-31	185*	53*	52*	-37
S=C=Nc1ccccn1	0	7	0	4	6	5
COC(=O)[C@@]1(C#N)[C@@H]2C=CC(C(C)=O)=CN2[C@@H](C(N)=O)[C@@H]1c1ccc(F)cc1	3	-9	3	10	-7	2
O=C(c1ccc(Cl)cc1)C1CCCN(C2CCSCC2)C1 (centres undefined)	2	-19	-10	37*	27*	-17
C[C@]12CC[C@H](O)CC1=CCC1C2CC[C@]2(C)C(=O)[C@H](Br)CC12 (some centres undefined)	23	-9	6	10	7	-42
N[C@@H](CCl)C(=O)O	1	-16	2	51*	7	-8
CCOC(=O)c1ccc(NC(=O)N2CC3CC(C2)c2cccc(=O)n2C3)cc1 (centres undefined)	1	-3	-2	3	5	2
O=C(Oc1ccc([N+](=O)[O-])cc1)N1CCC(N2CCCCC2)CC1	0	-17	-8	56*	4	-4
CN1/C(=C\C=C2C(=O)NC(=S)NC2=O)C(C)(C)c2ccccc21	23	-14	104*	15	22	-24
O=C(c1ccc(Cl)cc1)C1CCCN(Cc2cccc3cccnc23)C1 (centres undefined)	18	-24	-10	12	23	-15
CN(Cc1cccc(-c2ccncc2)c1)C(=O)Oc1ccccc1Cl	20	-11	3	14	8	-23
C[N+](C)(C)CC#CCOC(=O)Nc1cccc(Cl)c1	44*	-20	89*	6	78*	-20
O=C(NC1CN2CCC1CC2)c1cccc(Cl)c1 (centres undefined)	0	-3	-9	0	3	2
COc1ccc(-[n+]2c(-c3ccccc3)cc(-c3ccc(C)cc3)cc2-c2ccccc2)cc1	7	-20	-24	82*	81*	-34
O=C(Nc1ccc(Cl)cc1)O/N=C(\c1ccccc1)c1ccccn1	8	-20	4	13	33*	-12
C[C@@H]1CN([C@H](C)CO)C(=O)CCCn2nncc2CO[C@H]1CN(C)C(=O)Oc1ccc2ccccc2c1	0	2	0	-7	20	-8
N#CC(CCN1CCOCC1)(c1ccccc1)c1ccccc1	1	-7	-12	14	28*	-15
Cn1cc(C(=O)c2ccccc2)c2ccccc21	0	2	31*	-3	-3	-11
O=C(Nc1cc(Cl)cc(Cl)c1)N1Cc2ccccc2-n2nncc2C1	3	4	-1	-8	8	-5
CC[N+]12CCC(CC1)C(C(O)(c1ccccc1)c1ccccc1)C2 (centres undefined)	0	-44	-18	72*	86*	-32
CC1(C)CSC(=NCc2ccccc2)N1	64*	-28	26*	19	9	-19
Cc1ccc(-n2c(-c3cccs3)nc3ccccc3c2=O)cc1	-2	9	-5	4	-1	-1
CC1=NNC(=O)C1Br (centres undefined)	0	-1	1	0	6	4
CN1C(=O)C(Cc2cccc3ccccc23)C(=O)N(C)C1=O	0	0	-2	8	-2	-3
C=CCn1c(O)c(C(CC)=Nc2ccccc2NC(C)=O)c(=O)[nH]c1=O	1	28*	-1	12	-7	2
SMILES	CHRM4 agonist	M4 PAM	M5 ag	M4 antag	CHRM5 antagonist	CHRM5 PAM
C=CCC1(Nc2ccccc2)CC(C)N(C)CC1C (centres undefined)	1	-51	-21	49*	52*	-35
O=C(Nc1ccccc1)N1CCC2(CC1)OCCO2	0	9	-3	-2	-4	2
CC(C)(C)C(=O)O[C@H]1CC[C@@]2(C)C(=CC(=O)C3C2CC[C@]2(C)C(=O)[C@@H](F)CC32)C1 (some centres undefined)	3	-4	4	1	7	7
Cc1ccc(-c2cc(-c3ccccc3)cc(-c3ccccc3)[n+]2-c2ccc(C(=O)O)cc2)cc1	2	25*	1	17	4	-1
CCC(C(=O)N1C[C@H]2C[C@@H](C1)c1cccc(=O)n1C2)c1ccccc1 (some centres undefined)	1	-7	0	3	5	-7
CN(C)[C@@H]1C(=O)C(C(N)=O)=C(O)[C@@]2(O)C(=O)C3=C(O)c4c(O)cccc4[C@@](C)(O)C3[C@H](O)C12 (some centres undefined)	5	-18	1	49*!	23	-19
CN(C)CCSC1c2ccccc2CSc2ccccc21 (centres undefined)	5	-17	-21	98*	99*	-32
S=C=Nc1cccc(C2(N3CCCCC3)CCCCC2)c1	1	-15	-2	25	27*	-19
C[Se]C[C@@H](N)C(=O)O	1	-6	0	10	3	-2
C[n+]1ccc(-c2cc[n+](C)cc2)cc1	0	2	61*!	0	-3	-1
N=c1c[n+](C2CCCCC2)[n-]o1	0	-3	1	2	10	1
COc1ccc(-n2nnnc2C(c2cccc(OC)c2OC)N2CCC(n3c(=O)[nH]c4ccccc43)CC2)cc1 (centres undefined)	18	-8	15	18	9	-16
O=C(CCC(=O)N1C[C@H]2C[C@@H](C1)c1cccc(=O)n1C2)NCc1ccccc1	1	3	2	5	9	-1
Cc1ccccc1C(O)(Cc1ccccc1)C1CN2CCC1CC2 (centres undefined)	4	-15	-13	76*	92*	-30

Screening data from PubChem BioAssay.
